Test results taken from ChEMBL document CHEMBL1649383, “Mode of action of epoxyphomalins A and B and characterization of related metabolites from the marine-derived fungus Paraconiothyrium sp” (J Nat Prod, 2010).
≈ marks a conversion by molar mass, not a printed value.

What was measured:
[1] = Cytotoxicity against human MEXF 462NL cells; type: functional, cell-based
Method in brief: (§1)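 Monolayer cell survival and proliferation assay run across a panel of 36 human tumor cell lines, with IC50 determined from the resulting growth data.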

[2] = Cytotoxicity against human MEXF 514L cells at 0.01 ug/ml relative to control; type: functional
[3] = Cytotoxicity against human MEXF 394NL cells at 0.1 ug/ml relative to control; type: functional
[4] = Cytotoxicity against human MEXF 514L cells at 0.001 ug/ml relative to control; type: functional
[5] = system: T-24; experiment: Cytotoxicity against human T24 cells; type: functional, cell-based; method in brief: as §1
[6] = system: LNCaP; experiment: Cytotoxicity against human LNCAP cells at 0.001 ug/ml relative to control; type: functional
[7] = system: HT-29; experiment: Cytotoxicity against human HT-29 cells at 0.1 ug/ml relative to control; type: functional
[8] = system: DU-145; experiment: Cytotoxicity against human DU145 cells at 0.1 ug/ml relative to control; type: functional
[9] = Cytotoxicity against human MEXF 520L cells at 0.001 ug/ml relative to control; type: functional
[10] = Cytotoxicity against human LXFA 629L cells at 1 ug/ml relative to control; type: functional
[11] = Cytotoxicity against human MAXF 401NL cells at 0.001 ug/ml relative to control; type: functional
[12] = Cytotoxicity against human MEXF 514L cells; type: functional, cell-based; method in brief: as §1
[13] = Cytotoxicity against human MEXF 394NL cells at 1 ug/ml relative to control; type: functional
[14] = Cytotoxicity against human MAXF 401NL cells at 1 ug/ml relative to control; type: functional
[15] = Cytotoxicity against human MAXF 401NL cells; type: functional, cell-based
Method in brief: (§2)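 Monolayer cell survival and proliferation assay run across a panel of 36 human tumour cell lines; IC50 values determined.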

[16] = system: NCI-H460; experiment: Cytotoxicity against human H460 cells at 0.001 ug/ml relative to control; type: functional
[17] = Cytotoxicity against human BXF 1218L cells at 1 ug/ml relative to control; type: functional
[18] = system: LNCaP; experiment: Cytotoxicity against human LNCAP cells at 1 ug/ml relative to control; type: functional
[19] = system: HT-29; experiment: Cytotoxicity against human HT-29 cells at 0.001 ug/ml relative to control; type: functional
[20] = system: HCT-116; experiment: Cytotoxicity against human HCT116 cells; type: functional, cell-based
Method in brief: (§3)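 Monolayer cell survival and proliferation assay, run within a panel of 36 human tumor cell lines; IC50 determined per cell line.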

[21] = Cytotoxicity against human OVXF 1619L cells at 10 ug/ml relative to control; type: functional
[22] = Cytotoxicity against human LXFA 526L cells at 0.001 ug/ml relative to control; type: functional
[23] = Cytotoxicity against human RXF 944L cells at 0.001 ug/ml relative to control; type: functional
[24] = Cytotoxicity against human MEXF 462NL cells at 1 ug/ml relative to control; type: functional
[25] = Cytotoxicity against human PXF 1752L cells at 0.01 ug/ml relative to control; type: functional
[26] = Cytotoxicity against human CNXF 498NL cells at 0.1 ug/ml relative to control; type: functional
[27] = Cytotoxicity against human LXFA 289L cells; type: functional, cell-based; method in brief: as §2
[28] = Cytotoxicity against human PC3M cells; type: functional, cell-based; settings: PC-3M; method in brief: as §1
[29] = Cytotoxicity against human RXF 486L cells at 0.01 ug/ml relative to control; type: functional
[30] = Cytotoxicity against human MAXF 401NL cells at 10 ug/ml relative to control; type: functional
[31] = Cytotoxicity against human BXF 1218L cells at 0.01 ug/ml relative to control; type: functional
[32] = Cytotoxicity against human LXFA 629L cells at 0.1 ug/ml relative to control; type: functional
[33] = Cytotoxicity against human LXFL 529L cells at 0.01 ug/ml relative to control; type: functional
[34] = Cytotoxicity against human OVXF 899L cells at 0.001 ug/ml relative to control; type: functional
[35] = Cytotoxicity against human OVXF 899L cells; type: functional, cell-based; method in brief: as §1
[36] = Cytotoxicity against human LXFL 529L cells at 0.1 ug/ml relative to control; type: functional
[37] = Cytotoxicity against human MAXF 401NL cells at 0.1 ug/ml relative to control; type: functional
[38] = Cytotoxicity against human HNXF 536L cells; type: functional, cell-based; method in brief: as §3
[39] = Cytotoxicity against human LXFA 526L cells at 10 ug/ml relative to control; type: functional
[40] = system: PANC-1; experiment: Cytotoxicity against human PANC1 cells at 10 ug/ml relative to control; type: functional
[41] = Cytotoxicity against human RXF 944L cells; type: functional, cell-based; method in brief: as §1
[42] = Cytotoxicity against human RXF 393NL cells at 1 ug/ml relative to control; type: functional
[43] = Cytotoxicity against human UXF 1138L cells at 0.1 ug/ml relative to control; type: functional
[44] = Cytotoxicity against human RXF 944L cells at 0.1 ug/ml relative to control; type: functional
[45] = Cytotoxicity against human LXFA 629L cells at 0.001 ug/ml relative to control; type: functional
[46] = system: LNCaP; experiment: Cytotoxicity against human LNCAP cells; type: functional, cell-based; method in brief: as §2
[47] = Cytotoxicity against human PXF 1752L cells at 10 ug/ml relative to control; type: functional
[48] = system: MCF7; experiment: Cytotoxicity against human MCF7 cells at 0.01 ug/ml relative to control; type: functional
[49] = Cytotoxicity against human RXF 393NL cells at 10 ug/ml relative to control; type: functional
[50] = Cytotoxicity against human MEXF 276L cells at 0.01 ug/ml relative to control; type: functional, MEXF276L
[51] = system: SF-268; experiment: Cytotoxicity against human SF268 cells; type: functional, cell-based; method in brief: as §1
[52] = system: HCT-116; experiment: Cytotoxicity against human HCT116 cells at 0.001 ug/ml relative to control; type: functional
[53] = Cytotoxicity against human UXF 1138L cells at 0.001 ug/ml relative to control; type: functional
[54] = Cytotoxicity against human LXFA 526L cells at 0.01 ug/ml relative to control; type: functional

For C=C1[C@@H](O)[C@H]2O[C@@]2(C[C@H]2C(C)=CC[C@H]3C(C)(C)CCC[C@]23C)[C@@H](O)[C@H]1O [EPOXYPHOLAMIN D], the IC50 [1] was 5.79 µM, the IC70 [1] was 4.77 µg/mL (≈ 13.2 µM) and the IC90 [1] was 10.9 µg/mL (≈ 30 µM). The Activity [2] was 123%, the Activity [3] was 99% and the Activity [4] was 119%. For the same molecule, the IC50 [5] was 12 µM, the IC70 [5] was 6.41 µg/mL (≈ 17.7 µM) and the IC90 [5] was 9.44 µg/mL (≈ 26 µM). The Activity [6] was 82%, the Activity [7] was 108% and the Activity [8] was 88%. The Activity [9] was 97%, the Activity [10] was 53% and the Activity [11] was 106%. The IC50 [12] was 11.6 µM, the IC70 [12] was 6.57 µg/mL (≈ 18.1 µM) and the IC90 [12] was 10.2 µg/mL (≈ 28.2 µM). It also gave an Activity [13] of 78%, an Activity [14] of 48% and an IC50 [15] of 2570 nM. The IC70 [15] was 3.16 µg/mL (≈ 8.72 µM), the IC90 [15] was 11.4 µg/mL (≈ 31.3 µM) and the Activity [16] was 107%. The Activity [17] was 29%, the Activity [18] was 136% and the Activity [19] was 97%. The IC50 [20] was 7.7 µM, the IC70 [20] was 4.86 µg/mL (≈ 13.4 µM) and the IC90 [20] was 8.47 µg/mL (≈ 23.4 µM). It also gave an Activity [21] of 10%, an Activity [22] of 109% and an Activity [23] of 150%. The Activity [24] was 68%, the Activity [25] was 101% and the Activity [26] was 71%. It also gave an IC50 [27] of 18.5 µM, an IC70 [27] of 13.9 µg/mL (≈ 38.3 µM) and an IC90 [27] of 28.9 µg/mL (≈ 79.6 µM). For the same molecule, the IC50 [28] was 720 nM, the IC70 [28] was 0.605 µg/mL (≈ 1.67 µM) and the IC90 [28] was 4.12 µg/mL (≈ 11.4 µM). It also gave an Activity [29] of 99%, an Activity [30] of 12% and an Activity [31] of 94%. For the same molecule, the Activity [32] was 81%, the Activity [33] was 99% and the Activity [34] was 103%. For the same molecule, the IC50 [35] was 8.19 µM, the IC70 [35] was 5.62 µg/mL (≈ 15.5 µM) and the IC90 [35] was 10.7 µg/mL (≈ 29.4 µM). For the same molecule, the Activity [36] was 100%, the Activity [37] was 110% and the IC50 [38] was 7.92 µM. The IC70 [38] was 5 µg/mL (≈ 13.8 µM), the IC90 [38] was 8.7 µg/mL (≈ 24 µM) and the Activity [39] was 19%. It also gave an Activity [40] of 7%, an IC50 [41] of 10.8 µM and an IC70 [41] of 6.58 µg/mL (≈ 18.1 µM). It also gave an IC90 [41] of 11.1 µg/mL (≈ 30.6 µM), an Activity [42] of 118% and an Activity [43] of 99%. For the same molecule, the Activity [44] was 95%, the Activity [45] was 96% and the IC50 [46] was 17 µM. The IC70 [46] was 9.38 µg/mL (≈ 25.9 µM), the IC90 [46] was 14.3 µg/mL (≈ 39.5 µM) and the Activity [47] was 13%. The Activity [48] was 102%, the Activity [49] was 10% and the Activity [50] was 98%. It also gave an IC50 [51] of 10.4 µM, an IC70 [51] of 5.62 µg/mL (≈ 15.5 µM) and an IC90 [51] of 8.36 µg/mL (≈ 23.1 µM). For the same molecule, the Activity [52] was 88%, the Activity [53] was 96% and the Activity [54] was 104%.
